Test results: ChEMBL document CHEMBL4665627 (Eur J Med Chem, 2019)
In brackets after ≈: the same amount, converted by molar mass.

Experiments:
Assay type in all cases: functional
[1] = tested on: Candida parapsilosis; assay: Antifungal activity against Candida parapsilosis ATCC 22019 assessed as inhibition of fungal growth after 24 hrs by CLSI protocol based two fold serial dilution method; details: Lodderomyces parapsilosis
Procedure, shortened: (§1)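 Two-fold serial broth dilution in 96-well plates following CLSI; MIC (mM) taken as the lowest concentration giving complete growth inhibition; MIC values from three independent experiments.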

[2] = tested on: Enterococcus faecalis; assay: Antibacterial activity against Enterococcus faecalis assessed as inhibition of bacterial growth after 24 hrs by CLSI protocol based two fold serial dilution method; procedure, shortened: as §1
[3] = tested on: Aspergillus fumigatus; assay: Antifungal activity against Aspergillus fumigatus assessed as inhibition of fungal growth after 24 hrs by CLSI protocol based two fold serial dilution method; procedure, shortened: as §1
[4] = tested on: Escherichia coli; assay: Antibacterial activity against Escherichia coli ATCC 25922 assessed as inhibition of bacterial growth after 24 hrs by CLSI protocol based two fold serial dilution method; procedure, shortened: as §1
[5] = tested on: Staphylococcus aureus; assay: Antibacterial activity against methicillin-resistant Staphylococcus aureus N315 assessed as inhibition of bacterial growth after 24 hrs by CLSI protocol based two fold serial dilution method
[6] = tested on: Pseudomonas aeruginosa; assay: Antibacterial activity against Pseudomonas aeruginosa ATCC 27853 assessed as inhibition of bacterial growth after 24 hrs by CLSI protocol based two fold serial dilution method; procedure, shortened: as §1
[7] = tested on: Pseudomonas aeruginosa; assay: Antibacterial activity against Pseudomonas aeruginosa assessed as inhibition of bacterial growth after 24 hrs by CLSI protocol based two fold serial dilution method; procedure, shortened: as §1
[8] = tested on: Staphylococcus aureus; assay: Antibacterial activity against Staphylococcus aureus ATCC 25923 assessed as inhibition of bacterial growth after 24 hrs by CLSI protocol based two fold serial dilution method; procedure, shortened: as §1
[9] = tested on: Klebsiella pneumoniae; assay: Antibacterial activity against Klebsiella pneumoniae assessed as inhibition of bacterial growth after 24 hrs by CLSI protocol based two fold serial dilution method; procedure, shortened: as §1
[10] = tested on: Staphylococcus aureus; assay: Antibacterial activity against Staphylococcus aureus ATCC 29213 assessed as inhibition of bacterial growth after 24 hrs by CLSI protocol based two fold serial dilution method
[11] = tested on: Staphylococcus aureus; assay: Antibacterial activity against Staphylococcus aureus assessed as inhibition of bacterial growth after 24 hrs by CLSI protocol based two fold serial dilution method; procedure, shortened: as §1
[12] = tested on: Candida albicans; assay: Antifungal activity against Candida albicans assessed as inhibition of fungal growth after 24 hrs by CLSI protocol based two fold serial dilution method; procedure, shortened: as §1
[13] = tested on: Acinetobacter baumannii; assay: Antibacterial activity against Acinetobacter baumannii assessed as inhibition of bacterial growth after 24 hrs by CLSI protocol based two fold serial dilution method; procedure, shortened: as §1
[14] = tested on: Candida albicans; assay: Antifungal activity against Candida albicans ATCC 90023 assessed as inhibition of fungal growth after 24 hrs by CLSI protocol based two fold serial dilution method; procedure, shortened: as §1
[15] = tested on: Escherichia coli; assay: Antibacterial activity against Escherichia coli assessed as inhibition of bacterial growth after 24 hrs by CLSI protocol based two fold serial dilution method; procedure, shortened: as §1
[16] = tested on: Candida tropicalis; assay: Antifungal activity against Candida tropicalis assessed as inhibition of fungal growth after 24 hrs by CLSI protocol based two fold serial dilution method; procedure, shortened: as §1
[17] = tested on: Klebsiella pneumoniae; assay: Potentiation of 2-(4-(3-(2-aminothiazol-4-yl)-1-ethyl-6-fluoro-4-oxo-1,4-dihydroquinolin-7-yl)piperazin-1-yl)acetonitrile-induced antibacterial activity against Klebsiella pneumoniae assessed as fold reduction in 2-(4-(3-(2-aminothiazol-4-yl)-1-ethyl-6-fluoro-4-oxo-1,4-dihydroquinolin-7-yl)piperazin-1-yl)acetonitrile MIC by CLSI protocol based two fold serial dilution method
[18] = tested on: Staphylococcus aureus; assay: Antibacterial activity against methicillin-resistant Staphylococcus aureus assessed as bacterial growth inhibition in presence of 2-(4-(3-(2-aminothiazol-4-yl)-1-ethyl-6-fluoro-4-oxo-1,4-dihydroquinolin-7-yl)piperazin-1-yl)acetonitrile by CLSI protocol based two fold serial dilution method
Procedure, shortened: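 Checkerboard-type pairing, with each agent tested alone and combined by CLSI two-fold serial dilution. MICs are from three independent experiments. FIC index = (MIC of A combined/MIC of A alone) + (MIC of B combined/MIC of B alone). An index ≤1 is read as synergistic and 1–2 as additive.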

[19] = tested on: Staphylococcus aureus; assay: Antibacterial activity against Staphylococcus aureus assessed as bacterial growth inhibition in presence of 2-(4-(3-(2-aminothiazol-4-yl)-1-ethyl-6-fluoro-4-oxo-1,4-dihydroquinolin-7-yl)piperazin-1-yl)acetonitrile by CLSI protocol based two fold serial dilution method
[20] = tested on: Klebsiella pneumoniae; assay: Antibacterial activity against Klebsiella pneumoniae assessed as bacterial growth inhibition in presence of 2-(4-(3-(2-aminothiazol-4-yl)-1-ethyl-6-fluoro-4-oxo-1,4-dihydroquinolin-7-yl)piperazin-1-yl)acetonitrile by CLSI protocol based two fold serial dilution method; procedure, shortened: as §1
[21] = tested on: Escherichia coli; assay: Antibacterial activity against Escherichia coli assessed as bacterial growth inhibition in presence of 2-(4-(3-(2-aminothiazol-4-yl)-1-ethyl-6-fluoro-4-oxo-1,4-dihydroquinolin-7-yl)piperazin-1-yl)acetonitrile by CLSI protocol based two fold serial dilution method; procedure, shortened: as §1

Compound | MIC [1] [µM] | MIC [2] [µM] | MIC [3] [µM] | MIC [4] [µM] | MIC [5] [µM] | MIC [6] [µM] | MIC [7] [µM] | MIC [8] [µM] | MIC [9] [µM] | MIC [10] [µM] | MIC [11] [µM] | MIC [12] [µM] | MIC [13] [µM] | MIC [14] [µM] | MIC [15] [µM] | MIC [16] [µM] | also measured
CCn1cc(-c2csc(N)n2)c(=O)c2cc(N3CCNCC3)c(Cl)cc21 | 1320 (≈ 513 µg/mL) | 329 (≈ 128 µg/mL) | 164 (≈ 63.9 µg/mL) | 164 (≈ 63.9 µg/mL) | 658 (≈ 257 µg/mL) | 658 (≈ 257 µg/mL) | 41 (≈ 16 µg/mL) | 82 (≈ 32 µg/mL) | 164 (≈ 63.9 µg/mL) | 329 (≈ 128 µg/mL) | 82 (≈ 32 µg/mL) | 329 (≈ 128 µg/mL) | 1320 (≈ 513 µg/mL) | 164 (≈ 63.9 µg/mL) | 329 (≈ 128 µg/mL) | 329 (≈ 128 µg/mL) | –
CCCCCCCCCCN1CCN(c2cc3c(cc2F)c(=O)c(-c2csc(N)n2)cn3CC)CC1 | 249 (≈ 128 µg/mL) | 499 (≈ 256 µg/mL) | 125 (≈ 64.2 µg/mL) | 499 (≈ 256 µg/mL) | 997 (≈ 512 µg/mL) | 249 (≈ 128 µg/mL) | 499 (≈ 256 µg/mL) | 499 (≈ 256 µg/mL) | 499 (≈ 256 µg/mL) | 997 (≈ 512 µg/mL) | 499 (≈ 256 µg/mL) | 997 (≈ 512 µg/mL) | 249 (≈ 128 µg/mL) | 997 (≈ 512 µg/mL) | 499 (≈ 256 µg/mL) | 499 (≈ 256 µg/mL) | –
CC(=O)OCC1=C(C(=O)O)N2C(=O)[C@@H](NC(=O)CS/C(=N/C(C)C)NC(C)C)[C@H]2SC1 | – | – | – | – | 4 (≈ 1.89 µg/mL) | – | – | – | 4 (≈ 1.89 µg/mL) | – | 34 (≈ 16.1 µg/mL) | – | – | – | 17 (≈ 8.03 µg/mL) | – | fold change (FC) [17]: 5; MIC [18]: 2 µM; MIC [19]: 4 µM; MIC [20]: 2 µM; MIC [21]: 8 µM
CCCCCCN1CCN(c2cc3c(cc2F)c(=O)c(-c2csc(N)n2)cn3CC)CC1 | 560 (≈ 256 µg/mL) | 70 (≈ 32 µg/mL) | 1120 (≈ 513 µg/mL) | 140 (≈ 64.1 µg/mL) | 280 (≈ 128 µg/mL) | 140 (≈ 64.1 µg/mL) | 280 (≈ 128 µg/mL) | 140 (≈ 64.1 µg/mL) | 140 (≈ 64.1 µg/mL) | 280 (≈ 128 µg/mL) | 140 (≈ 64.1 µg/mL) | 1120 (≈ 513 µg/mL) | 70 (≈ 32 µg/mL) | 1120 (≈ 513 µg/mL) | 134 (≈ 61.3 µg/mL) | 560 (≈ 256 µg/mL) | –
CCN1CCN(c2cc3c(cc2F)c(=O)c(-c2csc(N)n2)cn3CC)CC1 | 80 (≈ 32.1 µg/mL) | 319 (≈ 128 µg/mL) | 160 (≈ 64.2 µg/mL) | 160 (≈ 64.2 µg/mL) | 319 (≈ 128 µg/mL) | 160 (≈ 64.2 µg/mL) | 319 (≈ 128 µg/mL) | 80 (≈ 32.1 µg/mL) | 160 (≈ 64.2 µg/mL) | 638 (≈ 256 µg/mL) | 319 (≈ 128 µg/mL) | 319 (≈ 128 µg/mL) | 319 (≈ 128 µg/mL) | 319 (≈ 128 µg/mL) | 319 (≈ 128 µg/mL) | 40 (≈ 16.1 µg/mL) | –
CCn1cc(-c2csc(N)n2)c(=O)c2cc(N3CCN(c4cc5c(cc4F)c(=O)c(-c4csc(N)n4)cn5CC)CC3)c(Cl)cc21 | 757 (≈ 513 µg/mL) | 757 (≈ 513 µg/mL) | 189 (≈ 128 µg/mL) | 757 (≈ 513 µg/mL) | 757 (≈ 513 µg/mL) | 757 (≈ 513 µg/mL) | 757 (≈ 513 µg/mL) | 757 (≈ 513 µg/mL) | 379 (≈ 257 µg/mL) | 757 (≈ 513 µg/mL) | 757 (≈ 513 µg/mL) | 757 (≈ 513 µg/mL) | 757 (≈ 513 µg/mL) | 757 (≈ 513 µg/mL) | 189 (≈ 128 µg/mL) | 757 (≈ 513 µg/mL) | –
CCn1cc(-c2csc(N)n2)c(=O)c2cc(F)c(N3CCN(Cc4ccc(Cl)cc4Cl)CC3)cc21 | 15 (≈ 7.99 µg/mL) | 121 (≈ 64.4 µg/mL) | 482 (≈ 257 µg/mL) | 482 (≈ 257 µg/mL) | 15 (≈ 7.99 µg/mL) | 121 (≈ 64.4 µg/mL) | 241 (≈ 128 µg/mL) | 60 (≈ 31.9 µg/mL) | 241 (≈ 128 µg/mL) | 241 (≈ 128 µg/mL) | 482 (≈ 257 µg/mL) | 482 (≈ 257 µg/mL) | 482 (≈ 257 µg/mL) | 482 (≈ 257 µg/mL) | 241 (≈ 128 µg/mL) | 482 (≈ 257 µg/mL) | –
